Experiment [1] addresses T1, DNA-dependent protein kinase catalytic subunit (Homo sapiens, UniProt P78527). Nature of the experiment: Inhibition of DNA-PK. Put shortly:
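The buffer was 1× reaction buffer of Hepes, KCl, MgCl2, EGTA, EDTA and DTT, with drug or water added. Reactions ran 5 min at 30 °C. ADP formed was read by ADP-Glo luminescence, and IC50 was obtained by curve fitting.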

The target of experiment [2] is T1, DNA-dependent protein kinase catalytic subunit. Nature of the experiment: Inhibition of purified DNA-PK by ADP-Glo Kinase assay. A digest of the protocol:
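Reaction used 5× buffer (250 mM Hepes, 500 mM KCl, 50 mM MgCl2, 1 mM EGTA, 0.5 mM EDTA, 5 mM DTT) diluted to 1×, with BSA and ATP (0.5 mM stock). Drug or water added; 30 °C, 5 min. ADP read by ADP-Glo luminescence; IC50 from curve fitting.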
A general note: ADP-Glo turns the ADP formed in a reaction into a luminescent signal.

In the next experiment the test system is Platelet. Nature of the experiment: Anti-platelet activity in human blood assessed as inhibition of collagen induced human platelet aggregation. The class given is functional, cell-based. Put shortly: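 Collagen-triggered aggregation measured optically in a two-channel platelet aggregometer.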

The text below walks through data of ChEMBL document CHEMBL1795296, “Synthesis, structural elucidation, DNA-PK inhibition, homology modelling and anti-platelet activity of morpholino-substituted-1,3-naphth-oxazines” (Bioorg Med Chem, 2011).

T1 sequence (P78527 whole entry): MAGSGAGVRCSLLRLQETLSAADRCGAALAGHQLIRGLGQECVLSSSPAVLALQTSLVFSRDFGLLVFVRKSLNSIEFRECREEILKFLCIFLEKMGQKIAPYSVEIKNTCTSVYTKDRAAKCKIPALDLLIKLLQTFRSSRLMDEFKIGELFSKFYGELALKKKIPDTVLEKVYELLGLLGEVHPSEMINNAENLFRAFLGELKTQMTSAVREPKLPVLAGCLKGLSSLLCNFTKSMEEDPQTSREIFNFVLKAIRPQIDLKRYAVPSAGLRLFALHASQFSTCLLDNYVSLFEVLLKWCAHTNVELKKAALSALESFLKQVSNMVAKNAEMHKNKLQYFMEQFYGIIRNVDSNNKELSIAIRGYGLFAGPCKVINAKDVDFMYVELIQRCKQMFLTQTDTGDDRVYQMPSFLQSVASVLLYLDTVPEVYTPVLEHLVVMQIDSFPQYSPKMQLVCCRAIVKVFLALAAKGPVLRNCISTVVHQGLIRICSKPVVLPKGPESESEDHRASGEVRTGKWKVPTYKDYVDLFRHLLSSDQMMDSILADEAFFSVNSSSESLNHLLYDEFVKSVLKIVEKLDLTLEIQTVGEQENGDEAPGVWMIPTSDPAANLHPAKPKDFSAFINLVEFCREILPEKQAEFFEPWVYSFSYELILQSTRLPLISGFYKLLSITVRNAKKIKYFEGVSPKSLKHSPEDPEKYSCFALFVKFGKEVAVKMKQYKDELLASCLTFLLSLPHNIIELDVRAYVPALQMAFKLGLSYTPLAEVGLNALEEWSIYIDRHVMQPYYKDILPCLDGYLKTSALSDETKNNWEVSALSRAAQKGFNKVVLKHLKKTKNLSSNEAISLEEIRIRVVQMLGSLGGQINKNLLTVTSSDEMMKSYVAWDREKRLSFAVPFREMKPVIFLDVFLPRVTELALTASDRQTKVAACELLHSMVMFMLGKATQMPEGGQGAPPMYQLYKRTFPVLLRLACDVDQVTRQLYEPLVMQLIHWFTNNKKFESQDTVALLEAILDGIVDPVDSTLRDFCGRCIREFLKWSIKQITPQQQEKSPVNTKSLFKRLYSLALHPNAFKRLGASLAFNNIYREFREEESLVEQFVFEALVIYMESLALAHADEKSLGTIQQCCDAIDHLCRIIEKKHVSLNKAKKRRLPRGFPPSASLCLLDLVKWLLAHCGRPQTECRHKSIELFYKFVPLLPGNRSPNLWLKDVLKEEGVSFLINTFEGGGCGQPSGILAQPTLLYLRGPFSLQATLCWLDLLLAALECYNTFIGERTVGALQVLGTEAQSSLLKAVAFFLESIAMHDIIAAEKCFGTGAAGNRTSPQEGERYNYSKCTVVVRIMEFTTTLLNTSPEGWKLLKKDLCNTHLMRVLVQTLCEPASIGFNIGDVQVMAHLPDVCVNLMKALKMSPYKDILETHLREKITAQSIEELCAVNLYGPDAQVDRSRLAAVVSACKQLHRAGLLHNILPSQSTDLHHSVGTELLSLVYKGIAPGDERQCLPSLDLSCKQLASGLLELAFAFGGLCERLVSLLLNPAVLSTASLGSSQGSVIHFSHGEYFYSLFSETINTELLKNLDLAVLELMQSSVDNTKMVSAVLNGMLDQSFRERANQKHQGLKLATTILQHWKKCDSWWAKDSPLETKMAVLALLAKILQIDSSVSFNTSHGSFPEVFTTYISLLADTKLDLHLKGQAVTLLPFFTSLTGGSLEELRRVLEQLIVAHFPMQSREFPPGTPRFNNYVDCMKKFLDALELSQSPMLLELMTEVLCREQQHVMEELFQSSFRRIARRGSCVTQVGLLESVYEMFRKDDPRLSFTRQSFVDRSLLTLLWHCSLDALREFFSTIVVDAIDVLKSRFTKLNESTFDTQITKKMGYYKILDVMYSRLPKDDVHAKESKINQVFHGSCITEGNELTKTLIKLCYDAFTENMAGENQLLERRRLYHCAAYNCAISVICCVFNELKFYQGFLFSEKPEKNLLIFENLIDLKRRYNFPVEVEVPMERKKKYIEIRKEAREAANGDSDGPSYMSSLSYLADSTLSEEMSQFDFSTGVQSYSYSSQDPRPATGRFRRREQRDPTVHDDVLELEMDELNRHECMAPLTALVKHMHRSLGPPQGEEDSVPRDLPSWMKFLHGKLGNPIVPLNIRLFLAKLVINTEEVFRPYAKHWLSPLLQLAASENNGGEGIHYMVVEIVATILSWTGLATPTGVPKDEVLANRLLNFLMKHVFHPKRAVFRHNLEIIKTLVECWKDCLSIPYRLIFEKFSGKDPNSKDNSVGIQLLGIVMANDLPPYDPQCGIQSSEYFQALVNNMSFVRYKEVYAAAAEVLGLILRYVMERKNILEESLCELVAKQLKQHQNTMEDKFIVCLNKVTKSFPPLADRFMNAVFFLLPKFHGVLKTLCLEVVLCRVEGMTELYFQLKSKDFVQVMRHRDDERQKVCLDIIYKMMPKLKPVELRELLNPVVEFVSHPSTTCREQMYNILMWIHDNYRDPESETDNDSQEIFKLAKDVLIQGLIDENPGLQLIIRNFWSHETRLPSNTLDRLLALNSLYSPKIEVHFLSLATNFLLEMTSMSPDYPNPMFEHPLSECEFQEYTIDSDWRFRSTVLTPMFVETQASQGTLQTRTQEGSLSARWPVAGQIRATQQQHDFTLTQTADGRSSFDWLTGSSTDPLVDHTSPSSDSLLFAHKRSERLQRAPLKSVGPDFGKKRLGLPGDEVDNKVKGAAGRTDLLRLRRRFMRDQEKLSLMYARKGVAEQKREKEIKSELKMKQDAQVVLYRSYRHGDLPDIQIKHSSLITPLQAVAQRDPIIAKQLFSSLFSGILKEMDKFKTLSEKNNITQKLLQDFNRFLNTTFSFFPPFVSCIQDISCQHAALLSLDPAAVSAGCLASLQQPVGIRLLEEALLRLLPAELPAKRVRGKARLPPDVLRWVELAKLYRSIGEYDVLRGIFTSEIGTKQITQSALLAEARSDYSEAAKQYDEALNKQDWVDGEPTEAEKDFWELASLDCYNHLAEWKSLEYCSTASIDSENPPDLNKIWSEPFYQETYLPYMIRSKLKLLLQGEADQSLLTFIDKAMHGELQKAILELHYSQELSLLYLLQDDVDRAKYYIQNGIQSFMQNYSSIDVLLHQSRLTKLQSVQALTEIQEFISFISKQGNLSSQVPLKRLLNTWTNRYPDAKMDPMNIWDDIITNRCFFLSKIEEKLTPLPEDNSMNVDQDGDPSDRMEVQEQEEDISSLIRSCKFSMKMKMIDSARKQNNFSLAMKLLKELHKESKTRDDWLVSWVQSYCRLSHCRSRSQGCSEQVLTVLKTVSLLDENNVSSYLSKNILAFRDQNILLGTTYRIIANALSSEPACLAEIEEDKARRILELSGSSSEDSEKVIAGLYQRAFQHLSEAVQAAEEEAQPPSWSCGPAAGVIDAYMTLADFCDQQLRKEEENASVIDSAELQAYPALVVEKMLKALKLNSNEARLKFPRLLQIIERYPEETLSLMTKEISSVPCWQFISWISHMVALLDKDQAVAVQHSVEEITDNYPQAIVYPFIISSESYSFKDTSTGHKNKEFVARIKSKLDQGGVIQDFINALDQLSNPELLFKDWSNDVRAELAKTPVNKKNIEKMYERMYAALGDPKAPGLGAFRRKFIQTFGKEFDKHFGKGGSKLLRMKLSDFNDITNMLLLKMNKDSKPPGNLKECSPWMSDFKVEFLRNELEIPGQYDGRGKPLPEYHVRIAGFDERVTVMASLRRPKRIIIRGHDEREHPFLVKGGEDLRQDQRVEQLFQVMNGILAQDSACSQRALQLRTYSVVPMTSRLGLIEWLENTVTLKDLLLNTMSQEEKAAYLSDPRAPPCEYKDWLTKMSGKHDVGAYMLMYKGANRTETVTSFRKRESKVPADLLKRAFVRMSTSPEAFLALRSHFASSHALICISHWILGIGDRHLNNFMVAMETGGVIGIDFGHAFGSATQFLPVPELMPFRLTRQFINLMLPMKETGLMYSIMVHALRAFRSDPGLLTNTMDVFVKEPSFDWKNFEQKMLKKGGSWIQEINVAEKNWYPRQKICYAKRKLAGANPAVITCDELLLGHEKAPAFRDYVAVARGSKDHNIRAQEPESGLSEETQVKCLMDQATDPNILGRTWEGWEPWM

A word on the IC50: it is the concentration at which inhibition is half-maximal. The compound `O=c1cc(N2CCOCC2)oc2c1ccc1ccccc12` yielded an IC50 in experiment [1] of 0.3 µM.
On to `O=c1nc(N2CCOCC2)oc2ccc3ccccc3c12`, for which the IC50 in experiment [2] amounted to 0.72 µM; with Platelet, 450 µM.
For the compound `O=c1nc(N2CCOCC2)oc2c1ccc1ccccc12`, the half-inhibitory concentration (IC50) in experiment [2] came to 0.42 µM; in the experiment on Platelet it was 280 µM.
Take `O=c1nc(N2CCOCC2)oc2cc3ccccc3cc12`: the IC50 amounted to 6.5 µM in experiment [2] and 155 µM with Platelet.
With `O=c1nc(N2CCOCC2)oc2c1cc(OCc1ccccn1)c1ccccc12`, the half-maximal inhibitory concentration (IC50) in experiment [2] came to 2.43 µM; in the experiment on Platelet it was 100 µM.
Regarding `O=c1nc(N2CCOCC2)oc2c1cc(OCc1cccnc1)c1ccccc12`, the figures for the IC50 (in experiment [2]; with Platelet) were 0.717 µM and 100 µM, respectively.
For `O=c1nc(N2CCOCC2)oc2cc3ccc(OCc4ccccn4)cc3cc12`, in that order: 0.096 µM and 100 µM.
Regarding `O=c1nc(N2CCOCC2)oc2cc3ccc(OCc4cccnc4)cc3cc12`, the IC50 in experiment [2] turned out to be 1.7 µM; with Platelet, 55 µM.
As for `O=c1nc(N2CCOCC2)oc2cc3c(OCc4ccccn4)cccc3cc12`, the figures for the IC50 (in experiment [2]; with Platelet) were 0.93 µM and no less than 100 µM, respectively.
Consider `O=c1nc(N2CCOCC2)oc2cc3c(OCc4cccnc4)cccc3cc12`, for which the concentration for half-maximal inhibition (IC50) came to 0.33 µM in experiment [2] and 85 µM in the experiment on Platelet.
On to `CN1CCN(CCOc2cc3c(=O)nc(N4CCOCC4)oc3c3ccccc23)CC1`, for which the results for the 50% inhibitory concentration (IC50) (in experiment [2]; with Platelet) were 0.76 µM and 100 µM, respectively.
Turning to `CN1CCN(CCOc2ccc3cc4oc(N5CCOCC5)nc(=O)c4cc3c2)CC1`, the half-maximal inhibitory concentration (IC50) in experiment [2] was determined as 0.19 µM; with Platelet, 100 µM.
As to `CN1CCN(CCOc2cccc3cc4c(=O)nc(N5CCOCC5)oc4cc23)CC1`, the half-maximal inhibitory concentration (IC50) in experiment [2] was found to be 3.09 µM; in the experiment with Platelet, 100 µM.
